Records with an inconclusive call do not appear. The source made the active and inactive calls.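 How the source made its calls: active means compounds raising caspase signal with fitted AC50 no more than tenfold above the top tested dose; inconclusive means flat curve at 30 to 70% activity, or unusable fit; inactive means the rest.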 Bounds are passed on as bounds.

For the assay, the system named is MEF WT non-primed, caspase-Glo luminescence, 3 h. As to the kind of experiment: caspase activation in non-primed cells, dose response, counter-screen for Bcl2-A1 inhibitor project, cell-based, caspase-Glo luminescence, 3 h (AID 449761). In outline: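 Assay system: Non-primed wild-type MEF cells; Quantity: 2500 cells per well; Doses: 100 nL compound added per well by pin transfer; Medium: RPMI-1640 plus 10% FBS; Detection: CaspaseGlo luminescence; Timing: 3 h compound at 37 °C, 1 h reagent at RT.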
Background: A counterscreen serves to expose hits that act by an unwanted route or on another target.
For `COc1cc(NC(=O)c2ccccc2)c(OC)cc1NC(=O)Cc1ccc(Br)cc1`, the AC50 (as a rule, the concentration giving half of the maximal activity seen) was > 35 µM (inactive). Consider `COc1cc2cnc(-c3ccccc3)c(-c3cccc(C(F)(F)F)c3)c2cc1OC`, for which the AC50 was > 35 µM (inactive). `COc1ccc(C2CC(c3c(O)cc(C)oc3=O)=NCCS2)c(OC)c1` (stereo not given): the AC50 is > 35 µM (inactive). Take `COc1ccccc1-c1cn[nH]c1-c1ccc(OCc2ccccc2)cc1O`: the AC50 was > 35 µM (inactive). For `COc1ccc(C2C(O)C(c3c[nH]c4ccccc34)=NN2C(=O)CCl)cc1` (stereo not given), the half-maximal activity concentration (AC50) is 36.1 µM.

As for `COc1ccccc1CCNC(C)CCc1ccc(O)cc1` (stereo not given), the AC50 is > 35 µM (inactive). The result for `Cn1c(=NC(=O)CCl)sc2ccccc21` reads > 35 µM (inactive). For `COc1ccc(-c2c(C#N)c(N)nc(Sc3ccc(Cl)cc3)c2C#N)cc1`, the AC50 is > 35 µM (inactive). The result for `NC(=S)c1cn(C2OC(CO)C(O)C2O)c2ncnc(N)c12` (stereo not given) reads > 35 µM (inactive). Consider `CC(=O)OC(C)(C)/C=C/C(=O)[C@](C)(O)C1[C@H](O)C[C@@]2(C)C3CC=C4C(C[C@H](O)C(=O)C4(C)C)[C@]3(C)C(=O)C[C@]12C` (stereo not given in full), for which the AC50 was > 35 µM (inactive). The figure for `CCOc1cc(C(=O)CSc2nnc(CNc3ccc(Cl)cc3)o2)ccc1NC(=O)CC` is 16 µM. As for `O=C1/C(=C\c2c(NCCOCCO)nc3ccccn3c2=O)SC(=S)N1Cc1ccco1`, the AC50 was > 35 µM (inactive).

Take `CSC[C@@H]1NC(=S)N(c2ccc(C)cc2)C1=O`: the AC50 was > 35 µM (inactive). On to `CC1=CC(=O)C(C(C)C)=C/C1=N/OS(=O)(=O)c1ccccc1`, for which the AC50 is 22 µM. The figure for `C/C1=C\[C@@H](C)C/C=C/[C@H]2[C@@H]3O[C@]3(C)[C@@H](C)[C@H]3[C@H](Cc4c[nH]c5ccccc45)NC(=O)[C@]32C(=O)/C=C/C(=O)[C@@H]1O` is 8.71 µM; for `COc1cc(/C=C(/C#N)c2nc3ccccc3[nH]2)ccc1OCC(=O)Nc1ccccc1C(C)C` it is 7.53 µM. Take `COc1ccc(-c2ccc3c(c2)S(=O)(=O)c2cccc(C(=O)NCCOc4ccccc4)c2C3=O)cc1OC`: the AC50 was > 35 µM (inactive).

Take `CCOc1ccc(NCc2cccn2-c2nnc(N3CCC(C(=O)NCCCN4CC(C)CC(C)C4)CC3)s2)cc1` (stereo not given): the AC50 was > 35 µM (inactive). In the case of `CCc1nn(-c2cc(Oc3cccc4ccccc34)nc(-c3ccccc3)n2)c(N)c1C#N`, the AC50 is > 35 µM (inactive).

With `CCN(C(=O)CCN1C(=O)c2ccccc2S1(=O)=O)c1ccccc1`, the AC50 is > 35 µM (inactive).

Consider `CC(C)CCN(C(=O)Cc1ccc(Cl)c(Cl)c1)c1c(N)n(Cc2ccccc2)c(=O)[nH]c1=O`, for which the AC50 is 14.6 µM.

As to `CC1(C)C[C@H](O)[C@]2(CO)[C@H](O)C[C@]3(C)C(=CCC4[C@@]5(C)CC[C@H](O)C(C)(C)C5CC[C@]43C)[C@@H]2C1` (stereo not given in full), the AC50 was > 35 µM (inactive). `Cc1ccc(-c2nc(NC(=O)c3nn(C)cc3[N+](=O)[O-])sc2C)cc1`: the half-maximal activity concentration (AC50) was 5.96 µM. Regarding `CC(C)(C)[C@H](N)C(=O)N[C@H]1CCC2C3CC=C4C[C@@H](O)CC[C@]4(C)C3CC[C@@]21C` (stereo not given in full), the AC50 is > 35 µM (inactive). As to `CCOCCCNC(=O)c1ccc2c(c1)N=C(CC)c1cc(Br)ccc1S2`, the AC50 is > 35 µM (inactive). Regarding `O=[N+]([O-])/C=C/c1cn(Cc2ccc(Cl)cc2)c2ccccc12`, the AC50 was 18.4 µM. The figure for `CC(=O)Nc1ccc(NC(=O)C(C)OC(=O)/C=C/c2cn(-c3ccccc3)nc2-c2cccnc2)cc1` (stereo not given) is 25 µM; for `CC[C@H]1CN2CCc3cc(OC)c(OC)cc3[C@@H]2C[C@@H]1C[C@H]1NCCc2cc(OC)c(OC)cc21` it is > 35 µM (inactive). The result for `O=C(Nc1ccc2oc(-c3ccccc3F)nc2c1)c1ccccc1F` reads > 35 µM (inactive); that for `COC(=O)c1ccc2c(c1)C(C)(C)C(/C=C/c1ccccc1O)=[N+]2C`, 8.57 µM; that for `CC(CCc1ccccc1)NC(=O)c1ccc(NC(=O)c2ccccc2)cc1` (stereo not given), 27.7 µM. `CCOC(=O)/C=c1\s/c(=C\c2ccc(C(=O)OC)cc2)c(=O)n1CC(=O)Nc1ccccc1`: the AC50 was > 35 µM (inactive). As for `CCOC(=O)c1ccc(-c2ccc(/C=N/NC(=O)CN(c3cccc(C)c3)S(C)(=O)=O)o2)cc1`, the AC50 is 31.1 µM. As to `CN(C)C/C=C(\c1ccc(Br)cc1)c1cccnc1`, the AC50 was > 35 µM (inactive). `COc1ccc(C(=O)/C=C/C(=O)N(CC(=O)NC2CCCCC2)Cc2cccs2)c(O)c1`: the half-maximal activity concentration (AC50) is 23.7 µM.

On to `Cc1occc1-c1nnc(SCC(=O)NCCc2ccccc2)n1Cc1ccccc1`, for which the AC50 was > 35 µM (inactive). The figure for `CC1=NNC(=O)/C1=C\c1cn(-c2ccccc2)nc1-c1cccs1` is 14.3 µM. For `Cc1nn(Cc2c(Cl)cccc2Cl)c(C)c1NC(=O)c1cn(-c2ccccc2)nc1-c1ccccc1`, the AC50 was 16.6 µM. On to `CCc1nc(N=Nc2c(O)[nH]c3ccccc23)c2c3c(sc2n1)CCC3`, for which the AC50 is 18.2 µM.

As to `CN(c1ccccc1)c1ccc(/C=C/[N+](=O)[O-])cc1`, the half-maximal activity concentration (AC50) was 8.45 µM.

For the compound `Cc1cccc(NC(=O)CSc2nc(C)c(CC(=O)c3ccc(Br)cc3)c(C)c2C#N)c1C`, the AC50 was > 35 µM (inactive). In the case of `Cc1ccc(S(=O)(=O)c2nnn3c2nc(Nc2cccc(C)c2)c2ccccc23)cc1`, the AC50 was > 35 µM (inactive). The result for `COc1cc(/C=C(/C#N)c2nc3ccccc3[nH]2)ccc1OCC(=O)Nc1ccccc1C` reads 5.91 µM; that for `COc1ccc(OC[C@@H](O)CNC(=O)c2cccc3c2C(=O)c2ccc(-c4ccc(F)cc4OCc4ccccc4)cc2S3(=O)=O)cc1`, > 35 µM (inactive). Take `COc1ccc(N(C(=O)CCl)C(C(=O)NCCc2ccccc2)c2cccs2)cc1Cl` (stereo not given): the AC50 was 27.4 µM.

Regarding `COc1ccc(NC(=S)NC(NC(=O)/C=C/c2ccccc2)C(Cl)(Cl)Cl)cc1` (stereo not given), the AC50 was > 35 µM (inactive). Take `Cc1ccc(Sc2c([N+](=O)[O-])c(=O)n(C)c3ccccc23)cc1`: the AC50 was > 35 µM (inactive). As to `COC(=O)c1ccc2c(c1)C(C)(C)C(/C=C/c1ccc(O)cc1)=[N+]2C`, the concentration at half-maximal activity (AC50) was 14.2 µM. `Cc1ccc2nc(N(CCCN(C)C)C(=O)c3ccc(S(=O)(=O)N4CCc5ccccc5C4)cc3)sc2c1`: the AC50 was > 35 µM (inactive). The result for `COc1cc(-c2cc(-c3ccccc3)nc(SCC(=O)Nc3nccs3)c2C#N)cc(OC)c1OC` reads > 35 µM (inactive).

For the compound `N#Cc1c(C(F)(F)F)cc(-c2ccccc2)nc1SCC(=O)Nc1sc2c(c1C#N)CCC2`, the AC50 was > 35 µM (inactive). For the compound `CCOc1cc(/C=C2/C(=N)N3C=CSC3=NC2=O)ccc1OCCCOc1ccccc1C`, the AC50 is 8.09 µM. Consider `CCOC(=O)COc1ccccc1/C=C\[N+](=O)[O-]`, for which the concentration at half-maximal activity (AC50) was 12.2 µM. As for `O=C(Nc1ccc2oc(-c3ccccc3)nc2c1)c1ccccc1F`, the AC50 is > 35 µM (inactive). Take `Cc1cccc(CS(=O)(=O)c2ncc(Cl)c(C(=O)Nc3nnc(C(C)C)s3)n2)c1`: the AC50 is > 35 µM (inactive). Regarding `CCOC(=O)c1c(C)oc2c1c(CN1CCN(C(=O)OCC)CC1)c(O)c1ccccc12`, the AC50 is 20.8 µM.

For the compound `COC(=O)Cc1csc(/N=C/c2c(O)n(-c3cccc(C(F)(F)F)c3)c(=O)c3ccccc23)n1`, the AC50 is 9.26 µM. As for `COc1ccccc1-c1cc(C(F)(F)F)nc(S(=O)(=O)CCCC(=O)N2CCOCC2)n1`, the half-maximal activity concentration (AC50) was 8.99 µM. Turning to `O=C(COc1ccc(/C=N/NC(=O)c2cc3ccccc3o2)cc1Br)Nc1ccccc1`, the AC50 was 28.5 µM. Turning to `CC(C)c1cccc(-c2ccc3c(c2)S(=O)(=O)c2cccc(C(=O)NCc4ccccc4Cl)c2C3=O)c1`, the AC50 is > 35 µM (inactive). The result for `O=C(CCl)N=c1sccn1Cc1ccccc1Cl` reads > 35 µM (inactive); that for `COc1ccc(NC(=O)C(=O)N/N=C\c2ccc(CNC(=O)C(=O)Nc3ccc(C)c(C)c3)o2)c(OC)c1`, 23.5 µM. As to `COc1ccc(NC(=O)c2cccc3c2C(=O)c2ccc(-c4ccc(F)cc4OCc4ccccc4)cc2S3(=O)=O)cc1`, the AC50 was > 35 µM (inactive). The result for `Cc1ccc(S(=O)(=O)N(C)Cc2ccc(C(=O)N/N=C/c3ccc(OC(F)F)cc3)cc2)cc1` reads > 35 µM (inactive); that for `Cc1cc(NC(=O)CSc2nc3cc(Cl)ccc3c(=O)n2Cc2ccco2)no1`, > 35 µM (inactive); that for `Cc1cc(C)n(-c2nc(Nc3ccccc3C)nc(-n3nc(C)cc3C)n2)n1`, 32.1 µM. `O=C(COc1ccc(/C=N/NC(=O)c2cc3ccccc3o2)cc1Cl)Nc1ccccc1`: the concentration at half-maximal activity (AC50) was 9.56 µM. For `Cc1ccc(C)c(S(=O)(=O)NCC(=O)Nc2sc3c(c2C(N)=O)CCC(C)C3)c1` (stereo not given), the AC50 is > 35 µM (inactive).

With `COc1ccc(NC(=O)CSc2nc3ccc(Nc4nc(N5CCOCC5)nc(N5CCOCC5)n4)cc3s2)cc1`, the AC50 was > 35 µM (inactive). The figure for `COC(=O)CSc1nc(N)c2c3c(sc2n1)C(c1ccccc1)SC(c1ccccc1)C3` (stereo not given) is > 35 µM (inactive); for `Cc1ccc(C)c(NC(=S)NC(NC(=O)Cc2cccc3ccccc23)C(Cl)(Cl)Cl)c1` (stereo not given) it is 12 µM. On to `COc1cc(NC(=O)c2ccc(C)cc2C)ccc1NC(=O)c1cc2ccccc2o1`, for which the half-maximal activity concentration (AC50) is 30.4 µM. As for `COc1ccc2c(-c3cc4ccc(OCc5ccc(F)cc5)cc4oc3=O)cc(=O)oc2c1`, the half-maximal activity concentration (AC50) was 23.9 µM. Consider `Cc1ccc(C(=O)/C=C/C(=O)c2ccc(C)cc2)cc1`, for which the concentration at half-maximal activity (AC50) is 5.73 µM.

Take `Cc1c(CCOC(=O)c2ccc(N3CCOCC3)c([N+](=O)[O-])c2)sc[n+]1CC#N`: the AC50 is > 35 µM (inactive). For `CCCc1ccc(OCc2ccc(C(=O)N/N=C/c3cccc([N+](=O)[O-])c3)o2)c(OC)c1`, the concentration at half-maximal activity (AC50) is 6.35 µM.

As for `CN1C2CCC1/C(=C/c1ccccn1)C(=O)/C2=C\c1ccccn1`, the AC50 was > 35 µM (inactive). On to `COc1cc(SC#N)ccc1N=Cc1c(C)[nH]n(-c2ccc(C)cc2)c1=O`, for which the AC50 is 34.5 µM.

`Cc1cc(=O)[nH]c(SCC(=O)Nc2ccc(Br)cc2)c1C#N`: the AC50 is > 35 µM (inactive). Turning to `COc1ccc(C2Nc3ccc4ccccc4c3-c3c2c(=O)oc2ccccc32)cc1` (stereo not given), the AC50 was 18 µM.

For the origin of these results see PubChem BioAssay AID449761 (Broad Institute, 2010).
